pEC50: −log10 of the molar value. Calls of active or inactive are those of the source. The calls are words filed in the database; no cut-off is given here.

One experiment deals with T1, G-protein coupled bile acid receptor 1 (Homo sapiens) (UniProt Q8TDU6).
T1 sequence (whole entry): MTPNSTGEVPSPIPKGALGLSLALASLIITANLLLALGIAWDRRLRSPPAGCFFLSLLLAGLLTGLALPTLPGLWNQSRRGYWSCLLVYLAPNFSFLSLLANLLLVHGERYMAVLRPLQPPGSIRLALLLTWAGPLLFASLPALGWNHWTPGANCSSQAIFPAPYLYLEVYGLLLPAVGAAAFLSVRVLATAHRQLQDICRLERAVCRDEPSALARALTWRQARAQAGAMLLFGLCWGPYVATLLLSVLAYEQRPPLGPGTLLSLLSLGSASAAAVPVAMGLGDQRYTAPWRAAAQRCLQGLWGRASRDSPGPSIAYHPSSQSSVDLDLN
As to the kind of experiment: Agonist activity at human TGR5 expressed in HEK293 cells at 10 uM incubated for 30 mins by SEAP reporter gene based assay relative to control. The experiment is classed as functional, cell-based.
Settings: not given
The method in brief:
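293T/17 cells reverse-transfected with human TGR5 on reporter strips (3.8 × 10^4 cells/well, 20 h), then moved to serum-free DMEM stimulation medium with 1% DMSO. Compound at 10 µM in triplicate, 30 min on the bench, then 7 h at 37 °C. Medium heated 65 °C 30 min, SEAP substrate added, luminescence read. Efficacy is basal-subtracted RLU as % of 10 µM LCA. Mean ± SD of ≥2 independent experiments.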
In general terms: In a reporter assay the amount or activity of a reporter protein is the signal.
As to `CC[C@H]1[C@@H](O)[C@H]2[C@@H]3CC[C@H]([C@H](C)CCCC(=O)NCCS(=O)(=O)O)[C@H]3[C@H](C)C[C@@H]2[C@@]2(C)CC[C@@H](O)C[C@@H]12`, the result was inactive.

As to `C[C@H](CCC(=O)O)[C@H]1CC[C@@H]2[C@@H]1[C@H](C)C[C@H]1[C@H]2[C@H](O)C[C@@H]2C[C@H](O)CC[C@@]21C`, the result was inactive.

`CC[C@H]1[C@@H](O)[C@H]2[C@@H]3CC[C@H]([C@H](C)CC(=O)O)[C@H]3[C@H](C)C[C@@H]2[C@@]2(C)CC[C@@H](O)C[C@@H]12` returned an Activity of 11%.

For `C[C@H](CCCC(=O)O)[C@H]1CC[C@@H]2[C@@H]1[C@H](C)C[C@H]1[C@H]2[C@H](O)C[C@@H]2C[C@H](O)CC[C@@]21C`, the result was inactive.

With `C[C@H](CCCC(=O)O)[C@@H]1CC[C@@H]2[C@@H]1[C@H](C)C[C@H]1[C@H]2[C@H](O)C[C@@H]2C[C@H](O)CC[C@@]21C`, the Activity was determined as 26%.

With `C[C@H](CC(=O)NCCS(=O)(=O)O)[C@@H]1CC[C@@H]2[C@@H]1[C@H](C)C[C@H]1[C@H]2[C@H](O)C[C@@H]2C[C@H](O)CC[C@@]21C`, the Activity was determined as 7%.

Regarding `CC[C@H]1[C@@H](O)[C@H]2[C@@H]3CC[C@H]([C@H](C)CCC(=O)O)[C@H]3[C@H](C)C[C@@H]2[C@@]2(C)CC[C@@H](O)C[C@@H]12`, the Activity was 33%.

As to `CC[C@H]1[C@@H](O)[C@H]2[C@@H]3CC[C@@H]([C@H](C)C(=O)O)[C@H]3[C@H](C)C[C@@H]2[C@@]2(C)CC[C@@H](O)C[C@@H]12`, the Activity was found to be 10%.

In turn, `C[C@H](CC(=O)O)[C@@H]1CC[C@@H]2[C@@H]1[C@H](C)C[C@H]1[C@H]2[C@H](O)C[C@@H]2C[C@H](O)CC[C@@]21C` came in with an Activity of 4%.

As for `CC[C@H]1[C@@H](O)[C@H]2[C@@H]3CC[C@H]([C@H](C)CC(=O)NCCS(=O)(=O)O)[C@H]3[C@H](C)C[C@@H]2[C@@]2(C)CC[C@@H](O)C[C@@H]12`, the outcome was inactive.

As for `C[C@H](CCCCC(=O)O)[C@H]1CC[C@@H]2[C@@H]1[C@H](C)C[C@H]1[C@H]2[C@H](O)C[C@@H]2C[C@H](O)CC[C@@]21C`, the outcome was inactive.

For `C[C@@H]1C[C@H]2[C@H]([C@@H]3CC[C@@H]([C@H](C)C(=O)O)[C@H]31)[C@H](O)C[C@@H]1C[C@H](O)CC[C@@]12C`, the Activity turned out to be 4%.

The same experiment, now with this note: filed as agonist.
`C[C@H](CCCC(=O)NCCS(=O)(=O)O)[C@@H]1CC[C@@H]2[C@@H]1[C@H](C)C[C@H]1[C@H]2[C@H](O)C[C@@H]2C[C@H](O)CC[C@@]21C` yielded an Activity of 62%.

In turn, `C[C@H](CCC(=O)NCCS(=O)(=O)O)[C@@H]1CC[C@@H]2[C@@H]1[C@H](C)C[C@H]1[C@H]2[C@H](O)C[C@@H]2C[C@H](O)CC[C@@]21C` showed an Activity of 61%.

`C[C@@H]1C[C@H]2[C@H]([C@@H]3CC[C@@H]([C@H](C)C(=O)NCCS(=O)(=O)O)[C@H]31)[C@H](O)C[C@@H]1C[C@H](O)CC[C@@]12C` showed an Activity of 56%.

On to `CC[C@H]1[C@@H](O)[C@H]2[C@@H]3CC[C@@H]([C@H](C)CC(=O)O)[C@H]3[C@H](C)C[C@@H]2[C@@]2(C)CC[C@@H](O)C[C@@H]12`, for which the Activity amounted to 42%.

The compound `CC[C@H]1[C@@H](O)[C@H]2[C@@H]3CC[C@@H]([C@H](C)CCC(=O)NCCS(=O)(=O)O)[C@H]3[C@H](C)C[C@@H]2[C@@]2(C)CC[C@@H](O)C[C@@H]12` yielded an Activity of 99%.

In turn, `CC[C@H]1[C@@H](O)[C@H]2[C@@H]3CC[C@H]([C@H](C)CCC(=O)NCCS(=O)(=O)O)[C@H]3[C@H](C)C[C@@H]2[C@@]2(C)CC[C@@H](O)C[C@@H]12` gave an Activity of 99%.

As to `C[C@H](CCCCC(=O)O)[C@@H]1CC[C@@H]2[C@@H]1[C@H](C)C[C@H]1[C@H]2[C@H](O)C[C@@H]2C[C@H](O)CC[C@@]21C`, the Activity is 43%.

As to `CC[C@H]1[C@@H](O)[C@H]2[C@@H]3CC[C@H]([C@H](C)CCCC(=O)O)[C@H]3[C@H](C)C[C@@H]2[C@@]2(C)CC[C@@H](O)C[C@@H]12`, the Activity was 54%.

With `CC[C@H]1[C@@H](O)[C@H]2[C@@H]3CC[C@@H]([C@H](C)C(=O)NCCS(=O)(=O)O)[C@H]3[C@H](C)C[C@@H]2[C@@]2(C)CC[C@@H](O)C[C@@H]12`, the Activity was determined as 61%.

As for `CC[C@H]1[C@@H](O)[C@H]2[C@@H]3CC[C@@H]([C@H](C)CCCC(=O)NCCS(=O)(=O)O)[C@H]3[C@H](C)C[C@@H]2[C@@]2(C)CC[C@@H](O)C[C@@H]12`, the Activity was 99%.

`CC[C@H]1[C@@H](O)[C@H]2[C@@H]3CC[C@@H]([C@H](C)CC(=O)NCCS(=O)(=O)O)[C@H]3[C@H](C)C[C@@H]2[C@@]2(C)CC[C@@H](O)C[C@@H]12` registered an Activity of 42%.

As for `CC[C@H]1[C@@H](O)[C@H]2[C@@H]3CC[C@@H]([C@H](C)CCC(=O)O)[C@H]3[C@H](C)C[C@@H]2[C@@]2(C)CC[C@@H](O)C[C@@H]12`, the Activity was 62%.

With `CC[C@H]1[C@@H](O)[C@H]2[C@@H]3CC[C@@H]([C@H](C)CCCC(=O)O)[C@H]3[C@H](C)C[C@@H]2[C@@]2(C)CC[C@@H](O)C[C@@H]12`, the Activity was 69%.

For another experiment, the target named is T2, G-protein coupled bile acid receptor 1 (Homo sapiens, UniProt Q8TDU6).
T2 sequence (Q8TDU6 whole entry): T1 sequence (whole entry)
Kind of experiment: Agonist activity at human TGR5 expressed in HEK293 cells incubated for 30 mins by SEAP reporter gene based assay. The experiment is classed as functional, cell-based.
Settings: not given
The essentials: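 Human TGR5 reverse-transfected 293T/17 cells in serum-free stimulation medium with 1% DMSO received a concentration series in triplicate, 30 min at bench then 7 h at 37 °C, 5% CO2. SEAP luminescence was read after heat inactivation at 65 °C. Response is % of 10 µM LCA, fitted by four-parameter unconstrained nonlinear regression to give EC50. Mean ± SD of three independent experiments.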
One may read the pEC50 as −log10 of the EC50, conventionally taken in molar units. A low value points to a high EC50. In the case of `CC[C@H]1[C@@H](O)[C@H]2[C@@H]3CC[C@@H]([C@H](C)CCC(=O)NCCS(=O)(=O)O)[C@H]3[C@H](C)C[C@@H]2[C@@]2(C)CC[C@@H](O)C[C@@H]12`, the pEC50 was 6.51.

With `CC[C@H]1[C@@H](O)[C@H]2[C@@H]3CC[C@H]([C@H](C)CCC(=O)NCCS(=O)(=O)O)[C@H]3[C@H](C)C[C@@H]2[C@@]2(C)CC[C@@H](O)C[C@@H]12`, the pEC50 was 5.28.

In the case of `CC[C@H]1[C@@H](O)[C@H]2[C@@H]3CC[C@@H]([C@H](C)CCCC(=O)NCCS(=O)(=O)O)[C@H]3[C@H](C)C[C@@H]2[C@@]2(C)CC[C@@H](O)C[C@@H]12`, the negative logarithm of the EC50 (pEC50) was 6.57.

A further experiment addresses T3, Bile acid receptor (Homo sapiens) (UniProt Q96RI1).
T3 sequence (whole entry): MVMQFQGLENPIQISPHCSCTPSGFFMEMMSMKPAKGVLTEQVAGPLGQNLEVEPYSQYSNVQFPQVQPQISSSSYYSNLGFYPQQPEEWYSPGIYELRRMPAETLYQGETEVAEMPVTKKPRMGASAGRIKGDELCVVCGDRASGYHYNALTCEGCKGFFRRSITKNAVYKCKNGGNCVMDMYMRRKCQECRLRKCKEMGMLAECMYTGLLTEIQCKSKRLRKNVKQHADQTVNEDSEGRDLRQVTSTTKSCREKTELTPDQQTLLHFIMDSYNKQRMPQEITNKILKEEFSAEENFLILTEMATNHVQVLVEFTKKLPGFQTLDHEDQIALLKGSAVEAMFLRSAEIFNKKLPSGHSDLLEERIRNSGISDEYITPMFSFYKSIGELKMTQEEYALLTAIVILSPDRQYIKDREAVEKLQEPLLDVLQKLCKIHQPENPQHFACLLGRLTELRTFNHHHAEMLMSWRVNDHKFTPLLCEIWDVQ
As to the kind of experiment: Agonist activity at FXR (unknown origin) at 10 uM relative to control.
Settings: not given
The method in brief: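 Nuclear hormone receptor (NHR) transactivation screen at FXR run by Eurofins DiscoverX; test agents at 10 µM.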
For the compound `CC[C@H]1[C@@H](O)[C@H]2[C@@H]3CC[C@@H]([C@H](C)CCC(=O)O)[C@H]3[C@H](C)C[C@@H]2[C@@]2(C)CC[C@@H](O)C[C@@H]12`, the Activity was 31%.

Take `CC[C@H]1[C@@H](O)[C@H]2[C@@H]3CC[C@@H]([C@H](C)CCCC(=O)O)[C@H]3[C@H](C)C[C@@H]2[C@@]2(C)CC[C@@H](O)C[C@@H]12`: the Activity came to 23%.

Source of the values: ChEMBL document CHEMBL5385894, “The discovery of 12β-methyl-17-epi-18-nor-bile acids as potent and selective TGR5 agonists” (Eur J Med Chem, 2023).
